Our source for the folding enthalpy and Tm values is the array DNA melting data of Ke et al. (doi:10.1101/2024.01.08.574731).

Series [1] is described as follows: folding enthalpy; higher = less favourable; fluorescence melt of hairpins on a sequencing array, two-state fit. The note with it: sodium 0.088 M. In outline:
(§1)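 Hairpins were imaged by Cy3 fluorescence on a sequenced MiSeq flow cell with annealed Cy3 and quencher oligos, in 50 mM Na-HEPES pH 8.0, 25 mM NaCl, in 2.5 °C steps up to 60 °C. Bootstrapped two-state fits of normalised signals gave melting temperature and folding enthalpy. Four replicates were combined by inverse variance, and fitted temperatures were raised by 9.35 °C to match UV melts.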

Series [2] is described as follows: melting temperature; fluorescence melt of hairpins on a sequencing array, two-state fit, raised by 9.35 °C to match UV melts. The note with it: sodium 0.088 M. In outline: as §1

With GTTGTTGGAAACAGCAAC ((((.((....)).)))), the folding enthalpy in series [1] is -16.7 kcal/mol. Besides, the Tm in series [2] was 45.3 °C.
On the same counts, the results for GTTGTTGGAAACGACAAC (((((.(....).))))) are -8.7 kcal/mol and 48.4 °C.
As for GTTGTTTCGAAAGAAAAC (((..(((....)))))), the folding enthalpy in series [1] is -32.9 kcal/mol. Also, in series [2], the Tm turned out to be 41.8 °C.
On the same counts, the results for GTTTAACGAAAGTTAAC (((.(((....)))))) are -14.6 kcal/mol and 37.1 °C.
For the sequence GTTTACCGAAAGGTGAAC (((.(((....))).))), the folding enthalpy in series [1] is -33 kcal/mol. Further, in series [2], the Tm was determined as 51.4 °C.
Turning to GTTTACGAAAGTAAAAAC ((((((....)))..))), the folding enthalpy in series [1] was -12 kcal/mol. The Tm in series [2] amounted to 29.5 °C.
The like results for GTTTACGAAAGTAAAAC ((((((....))).))) were, in that order, -16.8 kcal/mol and 38.4 °C.
On the same counts, the results for GTTTACGAAAGTATAAC ((((((....))).))) are -12.8 kcal/mol and 32.4 °C.
For GTTTAGCCGAAAGGCAAC (((..(((....)))))), the folding enthalpy in series [1] is -8.63 kcal/mol. Besides, in series [2], the Tm was determined as 33.7 °C.
The like results for GTTTAGCGAAAGCTCAAC (((.(((....))).))) were, in that order, -20.6 kcal/mol and 41.7 °C.
On the same counts, the results for GTTTAGGCGAAAGCCAAC (((..(((....)))))) are -10.1 kcal/mol and 33.3 °C.
As for GTTTATGGAAACATGAAC (((.(((....))).))), in series [1], the folding enthalpy is -31.3 kcal/mol. In addition, the Tm in series [2] worked out at 35.7 °C.
The like results for GTTTCCACGAAAGTGAAC (((..(((....)))))) were, in that order, -8.62 kcal/mol and 27.2 °C.
The like results for GTTTCCGCGAAAGCGAAC (((..(((....)))))) were, in that order, -9.18 kcal/mol and 23.6 °C.
On the same counts, the results for GTTTCCGGAAACGGAAAC (((((((....))))))) are -46.4 kcal/mol and 64.6 °C.
With GTTTCGCGAAAGCGTAAC (((.(((....))).))), the folding enthalpy in series [1] is -21.9 kcal/mol. In series [2], the Tm is 48.6 °C.
As for GTTTCGGAAACGAAAC ((((((....)))))), in series [1], the folding enthalpy is -35.9 kcal/mol. Also, in series [2], the Tm was determined as 56.9 °C.
On the same counts, the results for GTTTCTGGAAACAGGAAC (((.(((....))).))) are -30.4 kcal/mol and 43.6 °C.
On to GTTTGACCGAAAGGTAAC (((..(((....)))))), for which the folding enthalpy in series [1] was -11.6 kcal/mol. Further, in series [2], the Tm was found to be 32.4 °C.
For GTTTGAGAAATCAAAC ((((((....)))))), in series [1], the folding enthalpy was -27.6 kcal/mol. For the same sequence, the Tm in series [2] worked out at 47 °C.
On to GTTTGAGGAAACTCAAGC (.(((((....))))).), for which the folding enthalpy in series [1] is -25.1 kcal/mol. In addition, the Tm in series [2] was found to be 40.5 °C.
In the case of GTTTGAGGAAACTCGAAC (((.(((....))).))), the folding enthalpy in series [1] was -31.7 kcal/mol. Moreover, in series [2], the Tm worked out at 45.6 °C.
On the same counts, the results for GTTTGCCGAAAGGCAAC (((.(((....)))))) are -10.7 kcal/mol and 50.4 °C.
On the same counts, the results for GTTTGCCGAAAGGCGAAC (((.(((....))).))) are -28.3 kcal/mol and 61.9 °C.
The like results for GTTTGCGAAAGCAACAAC ((((((....)))..))) were, in that order, -9.1 kcal/mol and 33.7 °C.
Take GTTTGCGAAAGCACAAAC ((((((....)))..))): the folding enthalpy in series [1] is -12.3 kcal/mol. The Tm in series [2] was found to be 31.6 °C.
Take GTTTGCGAAAGCATGAAC ((((((....)))..))): the folding enthalpy in series [1] was -8.14 kcal/mol. For the same sequence, the Tm in series [2] stood at 26.4 °C.
Turning to GTTTGGCGAAAGCCAAC (((.(((....)))))), the folding enthalpy in series [1] is -11.1 kcal/mol. The Tm in series [2] is 48.7 °C.
On to GTTTGGCGAAAGCCTAAC (((.(((....))).))), for which the folding enthalpy in series [1] is -21.8 kcal/mol. The Tm in series [2] is 51 °C.
On the same counts, the results for GTTTGGGCGAAAGCCAAC (((..(((....)))))) are -10.8 kcal/mol and 36.1 °C.
